The nature of this data set: Toxicity liver stage against HepG2, at 10uM. The note with it: human, HepG2-A16-CD81EGFP cells; read-out: INHIBITION
It is filed as cell-based. The arrangement: test concentration 10 uM, cell line HepG2-A16-CD81EGFP. Summed up:
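Uninfected HepG2-A16-CD81EGFP cells, 3 × 10^3 per well, 1536-well, plated on prespotted compound at 10 μM final, parasite-free screening media added to match infected plates; puromycin 10 μM positive, DMSO 0.5% negative; run in parallel with 48 h PbLuc assay at 37 °C, 5% CO2; viability by CellTiter-Glo luminescence, normalized to controls.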
Take `O=C(Cn1cccc(S(=O)(=O)N2CCCC2)c1=O)c1ccccc1Cl`: the cytotoxicity at 10 µM was 1.08%.

With `CCOC1CC2(CCN(CCO)CC2)c2ccc(C)cc21` (stereo unspecified), the cytotoxicity at 10 µM is 9.01%. `O=C(C1CN(Cc2ccoc2)CC12CCOCC2)N1CCCC1` (stereo unspecified): the cytotoxicity at 10 µM came to 11.2%. With `Cc1cnc(N2CCC3(CC2)CC3C(=O)NCC2CC2)nc1` (stereo unspecified), the cytotoxicity at 10 µM turned out to be 6.34%. Consider `O=S(=O)(C1CC1)N1CCOCC2(CN(c3ncccn3)CCO2)C1` (stereo unspecified), for which the cytotoxicity at 10 µM was 6.37%.

Regarding `CC(=O)N1CC(=O)N(c2ccccc2)CC12CCN(Cc1ccsc1)C2` (stereo unspecified), the cytotoxicity at 10 µM amounted to 13.4%. For `O=C(O)c1ccc2c(c1)C1(CCCCC1)CN2C(=O)c1cccc(F)c1` the value was 2.49%. In the case of `CCCS(=O)(=O)N1CCC2(CCN(Cc3cccc(F)c3)C2=O)C1` (stereo unspecified), the cytotoxicity at 10 µM was determined as 8.07%. With `O=C(O)c1nnn(-c2cc(F)cc(F)c2)c1-c1ccncc1` the figure was 7.16%; with `CNC(=O)CSc1nc2c(cnn2Cc2ccc(F)cc2)c(=O)[nH]1`, -16%; with `O=C(c1ccncn1)N1CCO[C@H]2[C@@H](OCc3cccnc3)CC[C@@H]21`, -7.69%. As to `O=C(C1CCOCC1)N1CCC2(CC1)CC(Oc1ccccc1)CO2` (stereo unspecified), the cytotoxicity at 10 µM was -17.3%. As to `COCC1COCCC12CCN(C(=O)CCc1ccccc1)CC2` (stereo unspecified), the cytotoxicity at 10 µM is -9.8%.

In the case of `Cc1nn(C)c2cnn(Cc3ccc(C(=O)NC4CC4)o3)c12`, the cytotoxicity at 10 µM was 9.43%. For `CSCc1cccc(S(=O)(=O)NCCCO)c1`, the cytotoxicity at 10 µM was -7.5%. As for `CCN1CCCC(c2nc(O)c3cc(C)ccc3n2)C1` (stereo unspecified), the cytotoxicity at 10 µM was 8.02%. For `NCCC(=O)N1CCC2(CC1)CN(C(=O)c1ccc(Cl)cc1)CCO2` the value was 3.1%; for `CN1CCN(c2ncccc2N)CC1`, 11.5%. For `CC(NCCn1cccn1)c1ccc(F)cc1F` (stereo unspecified) the value was 1.99%; for `Cc1ncsc1C(=O)N1CCCC1c1c(C)nn(C)c1C` (stereo unspecified), 0.71%. With `COCCCN(Cc1ccncc1)C(=O)C1COc2ccccc2C1` (stereo unspecified) the figure was 11.5%; with `OC1(CN2CCOC(Cn3cncn3)C2)CCCCC1` (stereo unspecified), 9.87%. For `CN1CCCC(N(C)C(=O)c2ccc(NC(=O)c3ccc[nH]3)cc2)C1` (stereo unspecified), the cytotoxicity at 10 µM is -11.4%. Take `Cc1ccc(C(=O)N(C)CC(=O)Nc2cccc(C)n2)cn1`: the cytotoxicity at 10 µM is -21.2%. Consider `CCC(=O)N1CCCN(C(=O)C2SCCc3sccc32)CC1` (stereo unspecified), for which the cytotoxicity at 10 µM was -8.98%.

On to `COCCn1cc(C(=O)N2CCCC2c2cccc(C)c2)ccc1=O` (stereo unspecified), for which the cytotoxicity at 10 µM was found to be 5.59%. In the case of `CC(C)CC(=O)NCCCc1cc(N)n(-c2ccccc2)n1`, the cytotoxicity at 10 µM is -5.29%. Turning to `CCCc1cc(NC2CCc3nc(CC)nn3C2)n2ncnc2n1` (stereo unspecified), the cytotoxicity at 10 µM is -16.3%. With `OC1CCN(c2ccnc3c(F)cc(Br)cc23)CC1`, the cytotoxicity at 10 µM stood at 11.6%. Regarding `CN(C)CCn1ccc2cc(NC(=O)NCc3ncnn3C)ccc21`, the cytotoxicity at 10 µM is -6.52%.

For the compound `CCCc1noc(CCC(=O)N2CCCC(c3ccn[nH]3)C2)n1` (stereo unspecified), the cytotoxicity at 10 µM came out at 12.2%. For `O=C1COc2cc(C(=O)NCc3ccc(Cl)s3)ccc2N1`, the cytotoxicity at 10 µM turned out to be 1.55%. Turning to `NS(=O)(=O)c1cnn(CCC(=O)N(Cc2ccccc2)C2CC2)c1`, the cytotoxicity at 10 µM came to 4.53%.

As to `O=C(Nc1ccc(F)cc1F)N(CCC(F)(F)F)C[C@H](O)CO`, the cytotoxicity at 10 µM was -7.64%. As to `CC(=O)Nc1ccc(F)c(S(=O)(=O)NC(C)(C)C)c1`, the cytotoxicity at 10 µM turned out to be 1.15%. Consider `Cc1csc(N2CCN(Cc3ccn(C)c(=O)c3)CC2)n1`, for which the cytotoxicity at 10 µM was 8.08%. For `CCc1nc(CN2CCCC(N(C)Cc3cnc(C)s3)C2)no1` (stereo unspecified), the cytotoxicity at 10 µM stood at 2.89%. For `Cc1nc(C)n(CC2CCCN2CC(=O)NCc2ccco2)n1` (stereo unspecified), the cytotoxicity at 10 µM was -18.5%. Consider `Cc1n[nH]c(C)c1C1COCCN1C(=O)Cc1cccc(F)c1` (stereo unspecified), for which the cytotoxicity at 10 µM is -10.7%. Consider `Cc1ccc(N2CCCC3(CCN(C(=O)CC(F)(F)F)C3)C2)nn1` (stereo unspecified), for which the cytotoxicity at 10 µM was -108%. For `O=C(Cc1ccco1)N1C[C@H]2CCC[C@@]2(COCC2CC2)C1`, the cytotoxicity at 10 µM was -108%. As for `COCc1cnc2n1CCN(C(=O)c1cn(C)c3ccccc13)C2C` (stereo unspecified), the cytotoxicity at 10 µM is -108%. Take `O=C1COC2(CCN(c3ccccn3)CC2)CN1Cc1ccccn1`: the cytotoxicity at 10 µM is -0.861%.

For `COCC(C)N1CCc2onc(-c3ccc(F)c(F)c3)c2C1` (stereo unspecified), the cytotoxicity at 10 µM was -4.31%. For `CCn1ccnc1CN1CCN(Cc2ccc(C)o2)[C@@H]2CS(=O)(=O)C[C@@H]21` the value was -11.2%. With `CCCN1CCCn2nc(CNC(=O)CCOC)cc2C1` the figure was -12.2%. Regarding `Cc1nn(CCO)c(C)c1CN1CCN(C2CCCCC2)C(=O)C1`, the cytotoxicity at 10 µM amounted to 0.541%. Regarding `CCOc1ccc(C(=O)N2CCC(Oc3ccccc3)(C(=O)O)CC2)o1`, the cytotoxicity at 10 µM worked out at 14.1%.

With `c1cncc(CN(Cc2ccsc2)Cc2ccc(C3CCCCO3)o2)c1` (stereo unspecified), the cytotoxicity at 10 µM is 14.8%. For `CN(C)Cc1ccc(C2CCCCN2C(=O)c2cc(=O)[nH]c(=O)[nH]2)cc1` (stereo unspecified) the value was -3.95%. For the compound `O=C(CCSc1ccc2c(c1)OCCO2)NCC1CCS(=O)(=O)C1` (stereo unspecified), the cytotoxicity at 10 µM is -4.01%. As for `O=C1CCC2(CCOC2)CN1Cc1ccc2nsnc2c1` (stereo unspecified), the cytotoxicity at 10 µM is -7.73%.

In the case of `CCN(Cc1noc(C)n1)C(=O)C(c1ccc(C)cc1)N(C)C` (stereo unspecified), the cytotoxicity at 10 µM is -5.21%. For `CNc1cc(C)nc(N2CCC3(CC2)[C@H](O)C[C@@H]3OCCO)n1`, the cytotoxicity at 10 µM was -1.82%. Turning to `Cc1cc(NCc2cc3n(n2)CCCN(C(=O)N(C)C)C3)ncn1`, the cytotoxicity at 10 µM was -11.4%. Take `Cc1cc(N2CCN3CCCCC3C2)n2nc(C)c(C)c2n1` (stereo unspecified): the cytotoxicity at 10 µM was -10.4%. With `Cc1cc(-c2nn(C)c(Cl)c2CN2CCOCC2CC(=O)O)no1` (stereo unspecified) the figure was -12.2%; with `COCCN1CCCC1c1nccnc1Nc1nc(C)cs1` (stereo unspecified), 6.02%. Take `Cc1cnn(CC2CN(Cc3cccc(C(N)=O)c3)CCO2)c1` (stereo unspecified): the cytotoxicity at 10 µM was -1.52%. `O=C(c1ccc2nncn2c1)N1CCCC(n2ccnc2)C1` (stereo unspecified): the cytotoxicity at 10 µM was -1.14%.

As to `CC(C)Cn1nnnc1SC(C(=O)NCc1cccnc1)C(C)C` (stereo unspecified), the cytotoxicity at 10 µM was -4.05%. For `CN(Cc1ccccn1)C1CCCN(Cc2noc(C3CC3)n2)C1` (stereo unspecified), the cytotoxicity at 10 µM is 1.82%.

For `Cc1nnc(CN2CCCC2c2c(C)nn(C)c2Cl)o1` (stereo unspecified), the cytotoxicity at 10 µM came to 0.174%. Take `c1ccc(-n2ccc(CNCC3CCCN3c3cccnn3)n2)cc1` (stereo unspecified): the cytotoxicity at 10 µM was -10.2%. For the compound `Cc1nn(C)c(N2CCOCC2)c1CNC(C)c1cccs1` (stereo unspecified), the cytotoxicity at 10 µM is -1.47%. Regarding `CCOc1cc(C(=O)N2CCCC(c3noc(CC)n3)C2)ccn1` (stereo unspecified), the cytotoxicity at 10 µM was -3.65%. In the case of `COc1ccccc1OCCNC(=O)CN1CCN(C)CC1C` (stereo unspecified), the cytotoxicity at 10 µM was -12.1%. With `CC(C)c1ncc2c(n1)CN(Cc1nc(-c3ccco3)no1)CC2`, the cytotoxicity at 10 µM was -11.4%. For `Cc1cc(NC(=O)CN2CCc3cncnc3C2)no1`, the cytotoxicity at 10 µM was -11.5%.

For the compound `Cc1ccc2[nH]c(C(=O)N3CCCC3Cn3cccn3)cc2c1` (stereo unspecified), the cytotoxicity at 10 µM was -12%. On to `Cn1cc(CCNC(=O)NC2CCN(Cc3ccccn3)CC2)cn1`, for which the cytotoxicity at 10 µM is -16.4%. For the compound `Cc1ncsc1C(=O)N1CCCC(n2cncn2)C1` (stereo unspecified), the cytotoxicity at 10 µM amounted to 0.364%. For `Cc1cc(C)n(C2CCCN(C(=O)CCCc3ccccn3)C2)n1` (stereo unspecified) the value was -16.3%; for `COc1ccc(NC(=O)NCCCn2nc3ccccn3c2=O)cc1`, -13.3%; for `CC1CCCCN1CCNC(=O)c1ccn(-c2cccc(F)c2)n1` (stereo unspecified), -26%. Take `Cc1csc(N2CCCN(C(=O)C(C(C)C)n3cncn3)CC2)n1` (stereo unspecified): the cytotoxicity at 10 µM was -7.71%. Consider `O=C(NCc1cc[nH]n1)NCC(O)COc1cccc(F)c1` (stereo unspecified), for which the cytotoxicity at 10 µM worked out at 10.3%. For `O=C(NCc1ccccc1-n1cccn1)N1CCN2CCCCC2C1` (stereo unspecified) the value was -1.2%; for `O=S(=O)(NCc1ccccc1Cn1cncn1)C1CCCC1`, 0.674%; for `Cc1nc(C)n(C2CCCN(C(=O)c3cc(C(N)=O)cs3)C2)n1` (stereo unspecified), -6.86%. Take `CCc1ccc(OCC(O)CN2CCC(O)CC2)cc1` (stereo unspecified): the cytotoxicity at 10 µM is 3.99%. Take `CCn1cc(CN2CCCN(C(=O)c3ccn(C)c(=O)c3)CC2)cn1`: the cytotoxicity at 10 µM was -0.794%. As for `O=C(c1ccoc1)N1C[C@@H]2[C@@H](C1)OCC(=O)N2Cc1cccnc1`, the cytotoxicity at 10 µM was found to be 3.33%. Consider `Cc1ccc(C(=O)N2CC[C@H]3[C@@H]2CCC(=O)N3c2ccccc2)cn1`, for which the cytotoxicity at 10 µM was -112%.

As to `CN1CCO[C@@H]2CN(S(=O)(=O)c3ccc(F)cc3)CC[C@@H]2C1`, the cytotoxicity at 10 µM came to 2.56%.

Take `CN(C)[C@@H]1CN(Cc2cnn(C)c2)[C@@H]2COC[C@H]12`: the cytotoxicity at 10 µM stood at 7.37%. Take `NCCNS(=O)(=O)Cc1ccc(Br)cc1`: the cytotoxicity at 10 µM was 19.4%. With `COCCN1CCCc2sc(C(=O)Nc3ccc(C)nc3)nc21` the figure was 5.92%; with `O=C(NC[C@]12COC[C@H]1CN(Cc1cccnc1)C2)C1CCC1`, -105%.

As for `O=C(C1=CCCC1)N1CC[C@]2(C[C@H](OCc3cccnc3)CO2)C1`, the cytotoxicity at 10 µM amounted to 11.7%. As to `CCOCC1CN(Cc2ccoc2)Cc2nn(C)cc21` (stereo unspecified), the cytotoxicity at 10 µM was -2.8%. Take `Cc1ccc(CN2CCC3(CC2)NC(=O)CC3c2ccncc2)cc1C` (stereo unspecified): the cytotoxicity at 10 µM was 3.75%. Turning to `CC(C)n1ccc(-c2cc(C(=O)N3CCN(C)CC3)c3ccccn23)n1`, the cytotoxicity at 10 µM was found to be 9.49%.

As to `O=C(C1=CCCC1)N1C[C@@H]2COC[C@]2(COc2ncccc2F)C1`, the cytotoxicity at 10 µM was -99.3%. With `COCCN1CCN(S(C)(=O)=O)Cc2ccc(C)nc21`, the cytotoxicity at 10 µM was -5.06%. For `c1cnn(Cc2cn3c(n2)CN(Cc2nccs2)CC3)c1`, the cytotoxicity at 10 µM turned out to be 2.76%.

For the origin of these results see ChEMBL document CHEMBL4513216, “Probing the Open Global Health Chemical Diversity Library for Multistage-Active Starting Points for Next-Generation Antimalarials” (ACS Infect Dis, 2020).
